Values joined by “and” are separate entries in the source; they are usually repeats but may differ in a detail not shown here. Identical values can stand only once.
What was measured:
StAcrR [1] = target: T1, StAcrR (Salmonella enterica subsp. enterica serovar Typhimurium, UniProt Q7CR15); test: Competition FP assay in the presence of Pf; type: binding; conditions: for IC50: IC50, competition FP, 10 μM StAcrR and 100 nM Pf
StAcrR [2] = target: T1, StAcrR; test: Fluorescence-based thermal shift; type: binding; conditions: for FTS rank (Table S1): rank among hits of the SPC2-ECH008 library screen; for dose-dependent effect on StAcrR thermal stability: 2.5-100 μM ligand
Human enolase 1 (ENO1) = Human enolase 1 (ENO1) (Homo sapiens, UniProt P06733); test: FTS assay with negative control protein; type: binding; conditions: 10, 25, 50 and 100 μM ligand
Outline: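 Human enolase 1 was mixed with SYPRO Orange dye in 100 mM HEPES pH 7.5 with 150 mM NaCl. Ligands were dispensed acoustically from a DMSO stock. Plates were scanned from 10 to 80 °C at 1.5 °C min-1 on a real-time PCR instrument, reading fluorescence every 10 s. Stabilisation was judged from the melting temperature shift (ΔTm), background reduction and melting-curve shape.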

EcAcrR-Glu67Ala mutant = conditions: ref Li et al., 2007, Su et al.; cited from earlier work
StAcrR [3] = target: T1, StAcrR; test: Fluorescence polarization; type: binding
human ENO1 = human ENO1 (Homo sapiens, UniProt P06733); test: FP binding assay with negative control protein; conditions: ENO1 up to 100 μM
Chain of human ENO1 (P06733 whole entry): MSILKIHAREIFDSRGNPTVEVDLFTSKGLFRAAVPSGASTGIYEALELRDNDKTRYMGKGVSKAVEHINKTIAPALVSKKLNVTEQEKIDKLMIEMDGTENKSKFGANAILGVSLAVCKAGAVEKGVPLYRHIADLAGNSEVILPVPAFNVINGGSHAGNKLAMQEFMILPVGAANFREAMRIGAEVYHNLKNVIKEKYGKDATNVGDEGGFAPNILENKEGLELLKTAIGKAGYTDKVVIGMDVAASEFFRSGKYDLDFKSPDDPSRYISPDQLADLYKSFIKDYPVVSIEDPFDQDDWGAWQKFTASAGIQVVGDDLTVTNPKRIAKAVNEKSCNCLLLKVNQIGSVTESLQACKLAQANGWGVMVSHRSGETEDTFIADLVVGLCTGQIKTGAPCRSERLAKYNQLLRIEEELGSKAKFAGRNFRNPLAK

Chain of Human enolase 1 (ENO1) (P06733 whole entry): as above

## Cc1cc(N)c2ccccc2[n+]1CCCCCCCCCC[n+]1c(C)cc(N)c2ccccc21 [Dequalinium chloride, dequalinium]
StAcrR [1]
  IC50: 22.5 µM
StAcrR [2]; below 10 μM ligand
  change of Tm of StAcrR: did not notably change
StAcrR [2]
  FTS rank (Table S1): 14
Human enolase 1 (ENO1)
  effect on thermal stability of human enolase 1: no effect

## O=C(NC(=O)c1c(F)cccc1F)Nc1ccc(Cl)cc1 [Diflubenzuron, diflubenzuron]
StAcrR [1]; negative control ligand
  competition with Pf for binding: did not compete

## C[C@]12CC[C@@H]3c4ccc(OC(=O)N(CCCl)CCCl)cc4CC[C@H]3[C@@H]1CC[C@@H]2O [Estramustine, estramustine]
StAcrR [1]
  IC50: ~18 µM and 18 µM
StAcrR [2]
  dose-dependent effect on StAcrR thermal stability: Apparent increase in the StAcrR thermal stability at very low concentrations
  FTS rank (Table S1): 5

## CC[n+]1c(-c2ccccc2)c2cc(N)ccc2c2ccc(N)cc21 [Et, ethidium]
EcAcrR-Glu67Ala mutant
  binding by the Glu67Ala mutant of EcAcrR: abolishment of the binding
StAcrR [3]
  Kd: 67.3 ± 4.6 µM

## C[C@]12CC[C@@H]3c4ccc(O)cc4C[C@@H](CCCCCCCCC[S+]([O-])CCCC(F)(F)C(F)(F)F)[C@H]3[C@@H]1CC[C@@H]2O (stereo partly shown) [Fulvestrant, fulvestrant]
StAcrR [1]
  IC50: 40.1 µM
StAcrR [2]
  dose-dependent effect on StAcrR thermal stability: Apparent increase in the StAcrR thermal stability at very low concentrations
  FTS rank (Table S1): 1

## COC1=C(OC)C(=O)C(CCCCCCCCCCO)=C(C)C1=O [Idebenone, idebenone]
StAcrR [1]
  IC50: 2.8 µM
StAcrR [2]
  dose-dependent effect on StAcrR thermal stability: required higher concentrations
  FTS rank (Table S1): 2

## Nc1ccc2cc3ccc(N)cc3nc2c1 [Pf, proflavine]
Human ENO1
  FP increase with human ENO1: No FP increase
EcAcrR-Glu67Ala mutant
  binding by the Glu67Ala mutant of EcAcrR: abolishment of the binding
StAcrR [3]
  Kd: 3.9 ± 0.1 µM
StAcrR [3]; ratio of FP Kd values
  affinity to StAcrR relative to Et and R6G: over 10 fold

## C[C@]12CC[C@H](O)CC1=CC[C@@H]1[C@@H]2CC[C@]2(C)C(=O)CC[C@@H]12 [Prasterone, prasterone]
StAcrR [1]
  IC50: 5.4 µM
StAcrR [2]
  dose-dependent effect on StAcrR thermal stability: required higher concentrations
  FTS rank (Table S1): 6
StAcrR [2]; listed as prasterone
  FTS rank (Table S1): 9

## CC/N=c1\cc2oc3cc(NCC)c(C)cc3c(-c3ccccc3C(=O)OCC)c-2cc1C [R6G, rhodamine 6G]
EcAcrR-Glu67Ala mutant
  binding by the Glu67Ala mutant of EcAcrR: abolishment of the binding
StAcrR [3]
  Kd: 43.7 ± 1.3 µM

## CC(C)c1nc(CN(C)C(=O)N[C@H](C(=O)N[C@@H](Cc2ccccc2)C[C@H](O)[C@H](Cc2ccccc2)NC(=O)OCc2cncs2)C(C)C)cs1 [Ritonavir, ritonavir]
StAcrR [2]
  dose-dependent effect on StAcrR thermal stability: Apparent increase in the StAcrR thermal stability at very low concentrations
  FTS rank (Table S1): 4

## CSc1nc2cc(Cl)c(Oc3cccc(Cl)c3Cl)cc2[nH]1 [Triclabendazole, triclabendazole]
StAcrR [1]
  IC50: 25.7 µM
StAcrR [2]
  dose-dependent effect on StAcrR thermal stability: required higher concentrations
  FTS rank (Table S1): 3

From paper PMC6886526 (Journal of structural biology, 2016)
